From ChEMBL document CHEMBL1152472, “AdeIJK, a resistance-nodulation-cell division pump effluxing multiple antibiotics in Acinetobacter baumannii” (2008)
Values after ≈ are worked out from the molar mass of the structure shown.

How the values were obtained:
Acinetobacter baumannii [1] = experiment: Antimicrobial activity against Acinetobacter baumannii BM4652 expressing adeABC adeIJK double mutant isolated from patient with urinary tract infection by E test; format: functional; conditions: BM4652, Urine
Procedure, shortened: (§1)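 MICs determined on solid medium (Mueller-Hinton agar) by E-test. The strains are deletion-insertion derivatives of multiresistant urinary isolate BM4454 that lack adeIJK, adeABC or both. Strains were grown at 37°C in brain heart infusion broth or agar or in LB.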

Acinetobacter baumannii [2] = experiment: Antimicrobial activity against Acinetobacter baumannii BM4651 expressing deltaadeABC genes isolated from patient with urinary tract infection by E test; conditions: BM4651, Urine
Acinetobacter baumannii [3] = experiment: Antimicrobial activity against Acinetobacter baumannii BM4454 isolated from patient with urinary tract infection by E test; format: functional; conditions: BM4454, Urine
Procedure, shortened: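 MIC read by E-test strip on solid medium against the multiresistant AdeABC-overexpressing urinary isolate. Strains were grown at 37°C in brain heart infusion or LB.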

Acinetobacter baumannii [4] = experiment: Antimicrobial activity against Acinetobacter baumannii BM4579 expressing adeIJK genes with pAT807 isolated from patient with urinary tract infection by E test; conditions: BM4579, Urine
Acinetobacter baumannii [5] = experiment: Antimicrobial activity against Acinetobacter baumannii BM4652 expressing adeIJK genes with pAT807 isolated from patient with urinary tract infection by E test; format: functional; conditions: BM4652, Urine
Procedure, shortened: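 E-test MIC on solid medium, with 0.005 mM IPTG added to induce adeIJK carried on plasmid pAT807 in the ΔadeIJK host. Growth was at 37°C.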

Acinetobacter baumannii [6] = experiment: Antimicrobial activity against Acinetobacter baumannii BM4579 expressing deltaadeIJK genes isolated from patient with urinary tract infection by E test; format: functional; conditions: BM4579, Urine; procedure, shortened: as §1
Acinetobacter baumannii [7] = experiment: Antimicrobial activity against Acinetobacter baumannii BM4579 expressing deltaadeIJK genes isolated from patient with urinary tract infection by agar dilution method; format: functional; conditions: BM4579, Urine
Procedure, shortened: (§2)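 MICs determined by agar dilution on Mueller-Hinton agar with 10^4 CFU/spot; this method was used for ticarcillin and SDS. The strains are ΔadeIJK or ΔadeABC ΔadeIJK deletion-insertion derivatives of urinary isolate BM4454, grown at 37°C in brain heart infusion or LB medium.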

Acinetobacter baumannii [8] = experiment: Antimicrobial activity against Acinetobacter baumannii BM4652 expressing adeIJK genes with pAT807 isolated from patient with urinary tract infection by agar dilution method; format: functional; conditions: BM4652, Urine
Procedure, shortened: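 Agar-dilution MIC (ticarcillin, SDS), with 0.005 mM IPTG added to induce plasmid pAT807-borne adeIJK in the ΔadeIJK background. Growth was at 37°C.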

Acinetobacter baumannii [9] = experiment: Antimicrobial activity against Acinetobacter baumannii BM4579 expressing adeIJK genes with pAT807 isolated from patient with urinary tract infection by E test; format: functional; conditions: BM4579, Urine, in the assay text read “agar dilution method” for “E test”
Acinetobacter baumannii [10] = experiment: Antimicrobial activity against Acinetobacter baumannii BM4652 expressing adeABC adeIJK double mutant isolated from patient with urinary tract infection by agar dilution method; format: functional; conditions: BM4652, Urine; procedure, shortened: as §2
Acinetobacter baumannii [11] = experiment: Antimicrobial activity against Acinetobacter baumannii BM4454 isolated from patient with urinary tract infection by agar dilution method; format: functional; conditions: BM4454, Urine
Procedure, shortened: (§3)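 MIC by agar dilution, the method used for ticarcillin and SDS. Strains were grown at 37°C in brain heart infusion or LB.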

Acinetobacter baumannii [12] = experiment: Antimicrobial activity against Acinetobacter baumannii BM4651 expressing deltaadeIJK genes isolated from patient with urinary tract infection by agar dilution method; format: functional; conditions: BM4651, Urine, in the assay text read “deltaadeABC” for “deltaadeIJK”; procedure, shortened: as §3

Structure (SMILES)	MIC (Acinetobacter baumannii [1]) [µg/mL]	MIC (Acinetobacter baumannii [2]) [µg/mL]	MIC (Acinetobacter baumannii [3]) [µg/mL]	MIC (Acinetobacter baumannii [4]) [µg/mL]	MIC (Acinetobacter baumannii [5]) [µg/mL]	MIC (Acinetobacter baumannii [6]) [µg/mL]	MIC (Acinetobacter baumannii [7]) [µg/mL]	MIC (Acinetobacter baumannii [8]) [µg/mL]	MIC (Acinetobacter baumannii [9]) [µg/mL]	MIC (Acinetobacter baumannii [10]) [µg/mL]	MIC (Acinetobacter baumannii [11]) [µg/mL]	MIC (Acinetobacter baumannii [12]) [µg/mL]
CC[C@H]1OC(=O)[C@H](C)[C@@H](O[C@H]2C[C@@](C)(OC)[C@@H](O)[C@H](C)O2)[C@H](C)[C@@H](O[C@@H]2O[C@H](C)C[C@H](N(C)C)[C@H]2O)[C@](C)(O)C[C@@H](C)CN(C)[C@H](C)[C@@H](O)[C@]1(C)O [AZITHROMYCIN]	1.5 (≈ 2 µM)	1.5 (≈ 2 µM)	96 (≈ 128 µM)	96 (≈ 128 µM)	24 (≈ 32 µM)	96 (≈ 128 µM)						
CO/N=C(\C(=O)N[C@@H]1C(=O)N2C(C(=O)O)=C(COC(C)=O)CS[C@H]12)c1csc(N)n1 [CEFOTAXIME]	1.5 (≈ 3.29 µM)	8 (≈ 17.6 µM)	8 (≈ 17.6 µM)	3 (≈ 6.59 µM)	0.25 (≈ 0.549 µM)	1.5 (≈ 3.29 µM)						
O=C(N[C@H](CO)[C@H](O)c1ccc([N+](=O)[O-])cc1)C(Cl)Cl [CHLORAMPHENICOL]	16 (≈ 49.5 µM)	128 (≈ 396 µM)	256 (≈ 792 µM)	96 (≈ 297 µM)	6 (≈ 18.6 µM)	64 (≈ 198 µM)						
CCC[C@@H]1C[C@@H](C(=O)N[C@@H]([C@H]2O[C@H](SC)[C@H](O)[C@@H](O)[C@H]2O)[C@H](C)Cl)N(C)C1 [CLINDAMYCIN]	2 (≈ 4.71 µM)	> 256	> 256	48 (≈ 113 µM)	2 (≈ 4.71 µM)	48 (≈ 113 µM)						
CC[C@H]1OC(=O)[C@H](C)[C@@H](O[C@H]2C[C@@](C)(OC)[C@@H](O)[C@H](C)O2)[C@H](C)[C@@H](O[C@@H]2O[C@H](C)C[C@H](N(C)C)[C@H]2O)[C@](C)(O)C[C@@H](C)C(=O)[C@H](C)[C@@H](O)[C@]1(C)O [ERYTHROMYCIN]	1.5 (≈ 2.04 µM)	4 (≈ 5.45 µM)	12 (≈ 16.4 µM)	12 (≈ 16.4 µM)	3 (≈ 4.09 µM)	8 (≈ 10.9 µM)						
C[C@@H](O)[C@H]1C(=O)N2C(C(=O)O)=C(SCCNC=N)C[C@H]12 [IMIPENEM ANHYDROUS]	0.25 (≈ 0.835 µM)	0.5 (≈ 1.67 µM)	0.5 (≈ 1.67 µM)	0.25 (≈ 0.835 µM)	96 (≈ 321 µM)	0.25 (≈ 0.835 µM)						
C[C@H]1COc2c(N3CCN(C)CC3)c(F)cc3c(=O)c(C(=O)O)cn1c23.C[C@H]1COc2c(N3CCN(C)CC3)c(F)cc3c(=O)c(C(=O)O)cn1c23.O [LEVOFLOXACIN]	0.38	3	12		2	6						
CN(C)c1ccc(O)c2c1C[C@H]1C[C@H]3[C@H](N(C)C)C(O)=C(C(N)=O)C(=O)[C@@]3(O)C(O)=C1C2=O [MINOCYCLINE]	0.064 (≈ 0.14 µM)	0.5 (≈ 1.09 µM)	1.5 (≈ 3.28 µM)	1 (≈ 2.19 µM)	0.75 (≈ 1.64 µM)	0.25 (≈ 0.546 µM)						
COc1c(N2C[C@@H]3CCCN[C@@H]3C2)c(F)cc2c(=O)c(C(=O)O)cn(C3CC3)c12 [MOXIFLOXACIN]	0.5 (≈ 1.25 µM)	3 (≈ 7.47 µM)	12 (≈ 29.9 µM)	16 (≈ 39.9 µM)		12 (≈ 29.9 µM)						
CCn1cc(C(=O)O)c(=O)c2cc(F)c(N3CCN(C)CC3)cc21 [PEFLOXACIN]	4 (≈ 12 µM)	24 (≈ 72 µM)	48 (≈ 144 µM)	48 (≈ 144 µM)	12 (≈ 36 µM)	24 (≈ 72 µM)						
CO[C@H]1/C=C/O[C@@]2(C)Oc3c(C)c(O)c4c(O)c(c(/C=N/N5CCN(C)CC5)c(O)c4c3C2=O)NC(=O)/C(C)=C\C=C\[C@H](C)[C@H](O)[C@@H](C)[C@@H](O)[C@@H](C)[C@H](OC(C)=O)[C@@H]1C [RIFAMPIN]	2 (≈ 2.43 µM)	4 (≈ 4.86 µM)	4 (≈ 4.86 µM)	2 (≈ 2.43 µM)	1.5 (≈ 1.82 µM)	2 (≈ 2.43 µM)						
CN(C)[C@@H]1C(O)=C(C(N)=O)C(=O)[C@@]2(O)C(O)=C3C(=O)c4c(O)cccc4[C@@](C)(O)[C@H]3C[C@@H]12 [TETRACYCLINE]	0.5 (≈ 1.13 µM)	8 (≈ 18 µM)	48 (≈ 108 µM)	6 (≈ 13.5 µM)	0.75 (≈ 1.69 µM)	4 (≈ 9 µM)						
CC1(C)S[C@@H]2[C@H](NC(=O)[C@H](C(=O)O)c3ccsc3)C(=O)N2[C@H]1C(=O)O [TICARCILLIN]							1 (≈ 2.6 µM)	> 256	> 256	1 (≈ 2.6 µM)	8 (≈ 20.8 µM)	8 (≈ 20.8 µM)
CN(C)c1cc(NC(=O)CNC(C)(C)C)c(O)c2c1C[C@H]1C[C@H]3[C@H](N(C)C)C(O)=C(C(N)=O)C(=O)[C@@]3(O)C(O)=C1C2=O [TIGECYCLINE]	0.047 (≈ 0.0803 µM)	0.5 (≈ 0.854 µM)	4 (≈ 6.83 µM)	2 (≈ 3.41 µM)	3 (≈ 5.12 µM)	1.5 (≈ 2.56 µM)						
